According to ChEMBL document CHEMBL2021852 (ACS Med Chem Lett, 2011):
The source made the active and inactive calls. The rule behind the calls is not given here.

What was measured:
[1] = Fraction unbound in dog plasma; type: ADME, cell-free, Canis lupus familiaris
Salmonella typhimurium [2] = assay: Mutagenicity against Salmonella typhimurium in the presence of S9-mix; type: toxicity, organism-based; settings: salmonella enterica subsp. enterica serovar typhimurium
L5178Y [3] = assay: Genotoxicity against TK-positive mouse L5178Y cells; type: toxicity, cell-based
Renin [4] = target: T1, Renin (Homo sapiens, UniProt P00797); assay: Inhibition of renin in human plasma assessed as formation of angiotensin1 product after 90 mins by competitive radioimmunoassay
T1 sequence (P00797 whole entry): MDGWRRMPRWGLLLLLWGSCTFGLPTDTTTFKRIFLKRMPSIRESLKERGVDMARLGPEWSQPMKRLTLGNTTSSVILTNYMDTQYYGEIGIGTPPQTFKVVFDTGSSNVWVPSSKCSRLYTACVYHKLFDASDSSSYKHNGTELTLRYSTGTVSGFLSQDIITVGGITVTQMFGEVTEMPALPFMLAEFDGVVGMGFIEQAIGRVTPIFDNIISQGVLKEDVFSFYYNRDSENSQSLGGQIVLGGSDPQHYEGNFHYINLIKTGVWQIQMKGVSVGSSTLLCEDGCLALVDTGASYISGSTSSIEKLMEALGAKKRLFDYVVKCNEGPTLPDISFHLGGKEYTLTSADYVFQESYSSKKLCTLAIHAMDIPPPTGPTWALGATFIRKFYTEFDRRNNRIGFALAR
How it was run: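 IC50 for renin inhibition determined in the presence of human plasma; each value is the average of at least two replicates.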

L5178Y [5] = assay: Genotoxicity against TK-negative mouse L5178Y cells; type: toxicity, cell-based
[6] = Fraction unbound in cynomolgus monkey plasma; type: ADME, cell-free, Macaca fascicularis
Salmonella typhimurium [7] = assay: Mutagenicity against Salmonella typhimurium in the absence of S9-mix; type: toxicity, organism-based; settings: salmonella enterica subsp. enterica serovar typhimurium
Renin [8] = target: T1, Renin; assay: Inhibition of human recombinant renin using H-Asp-Arg-Val-Tyr-Ile-His-Pro-Phe-His-Leu-Val-Ile-His-Asn-OH as substrate assessed as formation of angiotensin1 product after 2 hrs by competive radioimmunoassay
How it was run: (§1)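 Purified recombinant human renin measured in buffer; each value is the average of at least two replicates.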

Renin [9] = target: T1, Renin; assay: Inhibition of human recombinant renin using DABCYL-gamma-Abu-Ile-His-Pro-Phe-His-Leu-Val-Ile-His-Thr-EDANS as substrate for 60 mins by fluorimetry; how it was run: as §1
Cytochrome P450 3A4 = Cytochrome P450 3A4 (Homo sapiens, UniProt P08684); assay: Inhibition of CYP3A4 using testosterone as substrate in human liver microsome for 20 mins by HPLC analysis; type: ADME, microsomes
Chain of Cytochrome P450 3A4 (P08684 whole entry): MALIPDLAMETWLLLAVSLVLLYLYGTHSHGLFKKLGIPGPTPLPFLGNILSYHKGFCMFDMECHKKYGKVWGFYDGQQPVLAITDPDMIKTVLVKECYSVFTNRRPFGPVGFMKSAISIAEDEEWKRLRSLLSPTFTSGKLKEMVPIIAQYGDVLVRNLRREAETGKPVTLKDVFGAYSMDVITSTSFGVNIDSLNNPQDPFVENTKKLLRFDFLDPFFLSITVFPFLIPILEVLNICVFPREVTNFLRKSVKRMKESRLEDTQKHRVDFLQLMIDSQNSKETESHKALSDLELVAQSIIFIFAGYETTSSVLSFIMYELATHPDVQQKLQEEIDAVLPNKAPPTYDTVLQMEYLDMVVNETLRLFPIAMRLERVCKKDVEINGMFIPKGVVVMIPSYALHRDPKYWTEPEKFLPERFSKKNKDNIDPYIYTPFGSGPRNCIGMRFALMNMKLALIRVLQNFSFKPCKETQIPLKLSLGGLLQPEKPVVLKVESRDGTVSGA
How it was run: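 CYP3A4 inhibition measured in human liver microsomes; IC50 is the average of at least two replicates.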

[10] = Half life in rat at 0.8 mg/kg, iv; type: ADME, organism-based; set-up: dose 0.8 mg/kg, route intravenous; settings: in vivo
How it was run: (§2)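 Compounds were dosed as fumarate salts in separate intravenous and oral arms. Oral AUC(0–t), IV half-life, IV clearance, Vss and oral bioavailability (F) were derived from the plasma levels.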

[11] = AUC (0 to t) in rat at 4 mg/kg, po; type: ADME, organism-based; set-up: dose 4 mg/kg, route oral; settings: plasma; how it was run: as §2
[12] = Clearance in rat at 0.8 mg/kg, iv; type: ADME, organism-based; set-up: dose 0.8 mg/kg, route intravenous; settings: in vivo; how it was run: as §2
[13] = Volume of distribution at steady state in rat at 0.8 mg/kg, iv and 4 mg/kg, po; type: ADME, organism-based; settings: in vivo, read-out: Vdss; how it was run: as §2
[14] = Oral bioavailability in rat at 4 mg/kg; type: ADME, organism-based; settings: in vivo; how it was run: as §2
[15] = Oral bioavailability in dog at 1 mg/kg; type: ADME, organism-based, Canis lupus familiaris; settings: in vivo; how it was run: as §2
[16] = Half life in cynomolgus monkey at 1 mg/kg, iv; type: ADME, organism-based, Macaca fascicularis; set-up: dose 1 mg/kg, route intravenous; settings: in vivo; how it was run: as §2
[17] = AUC (0 to t) in rat at 10 mg/kg, po; type: ADME, organism-based; set-up: dose 10 mg/kg, route oral; settings: plasma; how it was run: as §2
[18] = Clearance in dog at 1 mg/kg, iv; type: ADME, organism-based, Canis lupus familiaris; set-up: dose 1 mg/kg, route intravenous; settings: in vivo
[19] = Oral bioavailability in cynomolgus monkey at 2 mg/kg; type: ADME, organism-based, Macaca fascicularis; settings: in vivo; how it was run: as §2
[20] = AUC (0 to t) in dog at 1 mg/kg, po; type: ADME, organism-based, Canis lupus familiaris; set-up: dose 1 mg/kg, route oral; settings: plasma; how it was run: as §2
[21] = Half life in dog at 1 mg/kg, iv; type: ADME, organism-based, Canis lupus familiaris; set-up: dose 1 mg/kg, route intravenous; settings: in vivo
[22] = Clearance in cynomolgus monkey at 1 mg/kg, iv; type: ADME, organism-based, Macaca fascicularis; set-up: dose 1 mg/kg, route intravenous; settings: in vivo; how it was run: as §2
[23] = Half life in rat at 2 mg/kg, iv; type: ADME, organism-based; set-up: dose 2 mg/kg, route intravenous; settings: in vivo; how it was run: as §2
[24] = target: Cathepsin D (Homo sapiens) (UniProt P07339); assay: Inhibition of human cathepsin D using Mca-GKPILFFRLK(Dnp)-D-Arg-NH2 as substrate at 10 uM incubated for 10 mins prior to substrate addition measured for 1 hr by FRET analysis
Chain of Cathepsin D (Homo sapiens) (P07339 65-162 limits assumed): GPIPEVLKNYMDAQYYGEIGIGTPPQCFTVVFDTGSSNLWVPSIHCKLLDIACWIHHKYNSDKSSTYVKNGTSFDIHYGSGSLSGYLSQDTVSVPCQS
Chain of Cathepsin D (Homo sapiens) (P07339 169-412 limits assumed): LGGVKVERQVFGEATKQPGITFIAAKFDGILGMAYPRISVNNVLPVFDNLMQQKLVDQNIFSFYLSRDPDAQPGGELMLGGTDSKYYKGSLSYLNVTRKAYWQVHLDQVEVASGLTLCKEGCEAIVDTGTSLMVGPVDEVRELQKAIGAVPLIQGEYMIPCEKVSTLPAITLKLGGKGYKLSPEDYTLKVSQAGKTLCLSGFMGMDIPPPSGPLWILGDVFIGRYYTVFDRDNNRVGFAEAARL

Rattus norvegicus = assay: Antihypertensive activity in double transgenic rat expressing human renin assessed as reduction in mean arterial blood pressure at 10 mg/kg, po after 24 hrs; type: functional, organism-based; set-up: dose 10 mg/kg; settings: Artery
How it was run: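 Double transgenic rats expressing human renin and angiotensinogen, with severe hypertension dependent on human renin, received 10 mg/kg orally. Mean arterial pressure was followed over time, including at t = 24 h.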

[25] = target: Beta-secretase 1 (Homo sapiens) (UniProt P56817); assay: Inhibition of BACE using SEVNLDAEFK(Dnp)NH2 as substrate at 10 uM incubated for 10 mins prior to substrate addition measured for 1 hr by FRET analysis
Chain of Beta-secretase 1 (Homo sapiens) (P56817 whole entry): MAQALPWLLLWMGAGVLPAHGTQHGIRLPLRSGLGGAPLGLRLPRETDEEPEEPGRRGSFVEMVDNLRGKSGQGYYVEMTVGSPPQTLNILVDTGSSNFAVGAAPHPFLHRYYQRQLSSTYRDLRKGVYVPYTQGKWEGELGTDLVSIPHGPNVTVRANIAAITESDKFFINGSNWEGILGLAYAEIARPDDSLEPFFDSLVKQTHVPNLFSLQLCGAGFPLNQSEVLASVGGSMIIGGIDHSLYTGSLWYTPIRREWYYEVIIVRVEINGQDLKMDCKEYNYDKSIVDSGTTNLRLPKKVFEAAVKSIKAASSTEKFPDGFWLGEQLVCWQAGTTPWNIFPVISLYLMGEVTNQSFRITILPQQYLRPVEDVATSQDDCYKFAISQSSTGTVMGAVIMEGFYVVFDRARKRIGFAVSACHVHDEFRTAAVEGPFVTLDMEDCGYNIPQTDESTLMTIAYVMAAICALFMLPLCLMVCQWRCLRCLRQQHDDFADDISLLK

[26] = target: T2, Cathepsin E (Homo sapiens) (UniProt P14091); assay: Inhibition of human recombinant cathepsin E using Mca-GKPILFFRLK(Dnp)-D-Arg-NH2 as substrate at 10 uM incubated for 10 mins prior to substrate addition measured for 1 hr by FRET analysis
T2 sequence (whole entry): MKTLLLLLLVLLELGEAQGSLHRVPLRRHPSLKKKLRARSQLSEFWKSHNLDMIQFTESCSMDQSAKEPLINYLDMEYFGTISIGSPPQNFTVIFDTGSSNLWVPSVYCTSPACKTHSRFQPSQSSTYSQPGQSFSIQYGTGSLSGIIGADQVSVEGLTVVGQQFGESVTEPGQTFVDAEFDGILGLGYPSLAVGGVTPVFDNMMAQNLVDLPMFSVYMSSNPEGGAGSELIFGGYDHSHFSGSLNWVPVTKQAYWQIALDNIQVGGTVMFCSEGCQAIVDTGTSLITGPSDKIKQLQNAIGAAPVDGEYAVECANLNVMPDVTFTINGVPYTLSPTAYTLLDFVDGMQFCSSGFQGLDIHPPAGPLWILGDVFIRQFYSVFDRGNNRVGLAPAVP

[27] = Clearance in rat at 1.6 mg/kg, iv; type: ADME, organism-based; set-up: dose 1.6 mg/kg, route intravenous; settings: in vivo; how it was run: as §2
[28] = Oral bioavailability in rat at 8.2 mg/kg; type: ADME, organism-based; settings: in vivo; how it was run: as §2
[29] = Volume of distribution at steady state in rat at 1.6 mg/kg, iv and 8.2 mg/kg, po; type: ADME, organism-based; settings: in vivo, read-out: Vdss; how it was run: as §2
[30] = Half life in rat at 1.6 mg/kg, iv; type: ADME, organism-based; set-up: dose 1.6 mg/kg, route intravenous; settings: in vivo; how it was run: as §2
[31] = AUC (0 to t) in rat at 8.2 mg/kg, po; type: ADME, organism-based; set-up: dose 8.2 mg/kg, route oral; settings: plasma; how it was run: as §2

CN[C@H](CNC(=O)N1CCC[C@@H]([C@@H](OCCNC(=O)OC)c2cccc(Cl)c2)C1)C[C@H]1CCCOC1 [VTP-27999]
fraction unbound [1]: 0.22
Activity (Salmonella typhimurium [2]): Non-toxic
Activity (L5178Y [3]): Non-toxic
IC50 (Renin [4]): 1.1 nM
Activity (L5178Y [5]): Non-toxic
fraction unbound [6]: 0.29
Activity (Salmonella typhimurium [7]): Non-toxic
IC50 (Renin [8]): 0.3 nM
IC50 (Renin [9]): 0.47 nM

CNC[C@H](CC1CCOCC1)NC(=O)N1CCC[C@@H]([C@@H](OCCNC(=O)OC)c2cccc(Cl)c2)C1
IC50 (Renin [4]): 13.1 nM
IC50 (Cytochrome P450 3A4): > 30000 nM
IC50 (Renin [8]): 1.7 nM
IC50 (Renin [9]): 6.2 nM

COCCCC[C@@](O)(c1cccc(Cl)c1F)[C@@H]1CCCN(C(=O)NC[C@@H](N)CC2CCCCC2)C1.O=C(O)/C=C/C(=O)O
half-life [10]: 51 h
AUC(0-t) [11]: 269 ng·h/mL
clearance [12]: 47 mL/min/kg
Vd [13]: 101 L/kg
bioavailability [14]: 29.5%

COCCCOc1cc(C[C@@H](C[C@H](N)[C@@H](O)C[C@H](C(=O)NCC(C)(C)C(N)=O)C(C)C)C(C)C)ccc1OC.COCCCOc1cc(C[C@@H](C[C@H](N)[C@@H](O)C[C@H](C(=O)NCC(C)(C)C(N)=O)C(C)C)C(C)C)ccc1OC.O=C(O)/C=C/C(=O)O [ALISKIREN FUMARATE]
bioavailability [15]: 11%
half-life [16]: 14.7 h
AUC(0-t) [17]: 21 ng·h/mL
clearance [18]: 11 mL/min/kg
bioavailability [19]: 1.4%
AUC(0-t) [20]: 149 ng·h/mL
half-life [21]: 16.3 h
clearance [22]: 2.5 mL/min/kg
half-life [23]: 39.6 h

CNC[C@H](CC1CCCCC1)NC(=O)N1CCC[C@@H]([C@@H](OCCNC(=O)OC)c2cccc(Cl)c2)C1
IC50 (Cytochrome P450 3A4): 4600 nM

CN[C@H](CNC(=O)N1CCC[C@@H]([C@@H](OCCNC(=O)OC)c2cccc(Cl)c2)C1)C[C@H]1CCCOC1
inhibition [24]: < 10%
Activity (Rattus norvegicus): Active
inhibition [25]: < 10%
inhibition [26]: < 10%

CNC[C@H](C[C@H]1CCCOC1)NC(=O)N1CCC[C@@H]([C@@H](OCCNC(=O)OC)c2cccc(Cl)c2)C1
IC50 (Renin [4]): 0.48 nM
IC50 (Cytochrome P450 3A4): 28000 nM
IC50 (Renin [8]): 0.42 nM
IC50 (Renin [9]): 0.56 nM

CNC[C@H](CC1CCCCC1)NC(=O)N1CCC[C@@H]([C@@](O)(CCCCOC)c2cccc(Cl)c2F)C1.O=C(O)/C=C/C(=O)O
clearance [27]: 30 mL/min/kg
bioavailability [28]: 5.5%
Vd [29]: 16 L/kg
half-life [30]: 15.9 h
AUC(0-t) [31]: 226 ng·h/mL
